ChEMBL document CHEMBL4411280, “Synthesis, structure activity relationship and in vitro anti-influenza virus activity of novel polyphenol-pentacyclic triterpene conjugates” (Eur J Med Chem, 2019)
pIC50: −log10 of the molar value. The source made the active and inactive calls. The calls are words filed in the database; no cut-off is given here.

Experiments:
[1] = tested on: MDCK; experiment: Cytotoxicity against MDCK cells at 50 uM after 40 hrs by CellTiter-Glo assay; assay type: cell-based, Canis lupus familiaris; conditions: dog
Outline: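 Single-concentration toxicity screen at 50 μM final on MDCK cells for 40 h, read by CellTiter-Glo. 0.5% DMSO final as negative control. Triplicate experiments, standard deviations shown.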

[2] = Cytotoxicity against MDCK cells after 40 hrs by CellTiter-Glo assay; assay type: cell-based, Canis lupus familiaris; conditions: dog
Outline: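 MDCK cells grown overnight in medium with 1% FBS, then exposed to increasing compound concentrations for 40 h. Viability measured by CellTiter-Glo luminescence, and CC50 derived from it.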

[3] = tested on: Influenza A virus; experiment: Antiviral activity against Influenza A virus A/WSN/33/H1N1 infected in MDCK cells assessed as reduction in virus-induced cytopathic effect after 40 hrs by CellTiter-Glo assay; assay type: functional, organism-based; conditions: A/WSN/33/H1N1, MDCK
Outline: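 MDCK cells seeded overnight, infected with influenza A/WSN/33 (H1N1) at MOI 0.1. Kept in DMEM with 1% FBS, test compound, TPCK-treated trypsin and 1% final DMSO for 40 h. Cell viability read by CellTiter-Glo luminescence. IC50 taken from dose-response.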

[4] = tested on: Influenza A virus; experiment: Antiviral activity against Influenza A virus A/WSN/33/H1N1 infected in MDCK cells assessed as reduction in virus-induced cytopathic effect at 50 uM after 40 hrs by CellTiter-Glo assay; assay type: functional, organism-based
Outline: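 Single-concentration screen at 50 μM final. MDCK cells infected with A/WSN/33 (H1N1) at MOI 0.1 in DMEM/1% FBS with TPCK-trypsin for 40 h, viability by CellTiter-Glo. 0.5% DMSO final as negative control, oseltamivir as positive control. Triplicate experiments, standard deviations shown.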

| Structure (SMILES) | Activity [1] | also measured |
| --- | --- | --- |
| C[C@H]1[C@H](C)CC[C@]2(C(=O)NCCNC(=O)c3ccc(OCc4ccccc4)cc3)CC[C@]3(C)C(=CC[C@@H]4[C@@]5(C)CC[C@H](O)C(C)(C)[C@@H]5CC[C@]43C)[C@H]12 | Non-Toxic |  |
| C=C(C)[C@@H]1CC[C@]2(C(=O)NCCNC(=O)c3ccc(O)cc3)CC[C@]3(C)[C@H](CC[C@@H]4[C@@]5(C)CC[C@H](O)C(C)(C)[C@@H]5CC[C@]43C)[C@@H]12 | Toxic |  |
| CC1(C)CC[C@]2(C(=O)NCCNC(=O)c3cc(OCc4ccccc4)cc(OCc4ccccc4)c3)CC[C@]3(C)C(=CC[C@@H]4[C@@]5(C)CC[C@H](O)C(C)(C)[C@@H]5CC[C@]43C)[C@@H]2C1 | Non-Toxic |  |
| CC1(C)CC[C@]2(C(=O)NCCNC(=O)c3cc(O)c(O)c(O)c3)[C@H](O)C[C@]3(C)C(=CC[C@@H]4[C@@]5(C)CC[C@H](O)C(C)(C)[C@@H]5CC[C@]43C)[C@@H]2C1 | Toxic |  |
| CCOC(=O)C1=C[C@@H](OC(CC)CC)[C@H](NC(C)=O)[C@@H](N)C1 [OSELTAMIVIR] |  | CC50 at 40 h [2]: > 200 µM; pIC50 [3]: 4.78 |
| CC1(C)CC[C@]2(C(=O)NCCNC(=O)/C=C/c3ccccc3)CC[C@]3(C)C(=CC[C@@H]4[C@@]5(C)CC[C@H](O)C(C)(C)[C@@H]5CC[C@]43C)[C@@H]2C1 | Toxic |  |
| CC1(C)CC[C@]2(C(=O)NCCNC(=O)c3cc(OCc4ccccc4)c(OCc4ccccc4)c(OCc4ccccc4)c3)[C@H](O)C[C@]3(C)C(=CC[C@@H]4[C@@]5(C)CC[C@H](O)C(C)(C)[C@@H]5CC[C@]43C)[C@@H]2C1 | Non-Toxic | Activity [4]: Active |
| C[C@H]1[C@H](C)CC[C@]2(C(=O)NCCNC(=O)c3cc(OCc4ccccc4)c(OCc4ccccc4)c(OCc4ccccc4)c3)CC[C@]3(C)C(=CC[C@@H]4[C@@]5(C)CC[C@H](O)C(C)(C)[C@@H]5CC[C@]43C)[C@H]12 | Non-Toxic | Activity [4]: Active; CC50 at 40 h [2]: > 100 µM; pIC50 [3]: 4.48 |
| C=C(C)[C@@H]1CC[C@]2(C(=O)NCCNC(=O)c3ccccc3O)CC[C@]3(C)[C@H](CC[C@@H]4[C@@]5(C)CC[C@H](O)C(C)(C)[C@@H]5CC[C@]43C)[C@@H]12 | Non-Toxic | Activity [4]: Active; CC50 at 40 h [2]: > 100 µM; pIC50 [3]: 5.02 |
| C=C(C)[C@@H]1CC[C@]2(C(=O)NCCNC(=O)c3ccc(O)cc3O)CC[C@]3(C)[C@H](CC[C@@H]4[C@@]5(C)CC[C@H](O)C(C)(C)[C@@H]5CC[C@]43C)[C@@H]12 | Toxic |  |
| C=C(C)[C@@H]1CC[C@]2(C(=O)NCCNC(=O)c3cc(OCc4ccccc4)cc(OCc4ccccc4)c3)CC[C@]3(C)[C@H](CC[C@@H]4[C@@]5(C)CC[C@H](O)C(C)(C)[C@@H]5CC[C@]43C)[C@@H]12 | Non-Toxic |  |
| CC1(C)CC[C@]2(C(=O)NCCNC(=O)c3cc(O)cc(O)c3)CC[C@]3(C)C(=CC[C@@H]4[C@@]5(C)CC[C@H](O)C(C)(C)[C@@H]5CC[C@]43C)[C@@H]2C1 | Toxic |  |
| C[C@H]1[C@H](C)CC[C@]2(C(=O)NCCNC(=O)/C=C/c3ccccc3)CC[C@]3(C)C(=CC[C@@H]4[C@@]5(C)CC[C@H](O)C(C)(C)[C@@H]5CC[C@]43C)[C@H]12 | Non-Toxic | Activity [4]: Active; CC50 at 40 h [2]: > 100 µM; pIC50 [3]: 4.74 |
| CC1(C)CC[C@]2(C(=O)NCCNC(=O)c3ccc(O)cc3)[C@H](O)C[C@]3(C)C(=CC[C@@H]4[C@@]5(C)CC[C@H](O)C(C)(C)[C@@H]5CC[C@]43C)[C@@H]2C1 | Toxic |  |
| CC1(C)CC[C@]2(C(=O)NCCNC(=O)c3cc(OCc4ccccc4)c(OCc4ccccc4)c(OCc4ccccc4)c3)CC[C@]3(C)C(=CC[C@@H]4[C@@]5(C)CC[C@H](O)C(C)(C)[C@@H]5CC[C@]43C)[C@@H]2C1 | Non-Toxic | Activity [4]: Active |
| CC1(C)CC[C@]2(C(=O)NCCNC(=O)c3ccc(OCc4ccccc4)cc3)CC[C@]3(C)C(=CC[C@@H]4[C@@]5(C)CC[C@H](O)C(C)(C)[C@@H]5CC[C@]43C)[C@@H]2C1 | Non-Toxic |  |
| CC1(C)CC[C@]2(C(=O)NCCNC(=O)/C=C/c3ccc(O)cc3)CC[C@]3(C)C(=CC[C@@H]4[C@@]5(C)CC[C@H](O)C(C)(C)[C@@H]5CC[C@]43C)[C@@H]2C1 | Non-Toxic |  |
| C[C@H]1[C@H](C)CC[C@]2(C(=O)NCCNC(=O)c3ccc(O)cc3)CC[C@]3(C)C(=CC[C@@H]4[C@@]5(C)CC[C@H](O)C(C)(C)[C@@H]5CC[C@]43C)[C@H]12 | Toxic |  |
| C[C@H]1[C@H](C)CC[C@]2(C(=O)NCCNC(=O)c3ccc(O)cc3O)CC[C@]3(C)C(=CC[C@@H]4[C@@]5(C)CC[C@H](O)C(C)(C)[C@@H]5CC[C@]43C)[C@H]12 | Toxic |  |

| Structure (SMILES) | Activity [1] | also measured |
| --- | --- | --- |
| C[C@H]1[C@H](C)CC[C@]2(C(=O)NCCNC(=O)c3cc(OCc4ccccc4)cc(OCc4ccccc4)c3)CC[C@]3(C)C(=CC[C@@H]4[C@@]5(C)CC[C@H](O)C(C)(C)[C@@H]5CC[C@]43C)[C@H]12 | Non-Toxic |  |
| C=C(C)[C@@H]1CC[C@]2(C(=O)NCCNC(=O)c3cc(O)c(O)c(O)c3)CC[C@]3(C)[C@H](CC[C@@H]4[C@@]5(C)CC[C@H](O)C(C)(C)[C@@H]5CC[C@]43C)[C@@H]12 | Toxic | Activity [4]: Active |
| CC1(C)CC[C@]2(C(=O)NCCNC(=O)c3ccc(OCc4ccccc4)cc3)[C@H](O)C[C@]3(C)C(=CC[C@@H]4[C@@]5(C)CC[C@H](O)C(C)(C)[C@@H]5CC[C@]43C)[C@@H]2C1 | Non-Toxic |  |
| C=C(C)[C@@H]1CC[C@]2(C(=O)NCCNC(=O)c3cc(O)cc(O)c3)CC[C@]3(C)[C@H](CC[C@@H]4[C@@]5(C)CC[C@H](O)C(C)(C)[C@@H]5CC[C@]43C)[C@@H]12 | Toxic |  |
| CC1(C)CC[C@]2(C(=O)NCCNC(=O)c3ccc(O)cc3)CC[C@]3(C)C(=CC[C@@H]4[C@@]5(C)CC[C@H](O)C(C)(C)[C@@H]5CC[C@]43C)[C@@H]2C1 | Non-Toxic |  |
| CC1(C)CC[C@]2(C(=O)NCCNC(=O)c3cc(O)c(O)c(O)c3)CC[C@]3(C)C(=CC[C@@H]4[C@@]5(C)CC[C@H](O)C(C)(C)[C@@H]5CC[C@]43C)[C@@H]2C1 | Toxic |  |
| CC1(C)CC[C@]2(C(=O)NCCNC(=O)/C=C/c3ccccc3)[C@H](O)C[C@]3(C)C(=CC[C@@H]4[C@@]5(C)CC[C@H](O)C(C)(C)[C@@H]5CC[C@]43C)[C@@H]2C1 | Toxic |  |
| C=C(C)[C@@H]1CC[C@]2(C(=O)NCCNC(=O)c3cc(OCc4ccccc4)c(OCc4ccccc4)c(OCc4ccccc4)c3)CC[C@]3(C)[C@H](CC[C@@H]4[C@@]5(C)CC[C@H](O)C(C)(C)[C@@H]5CC[C@]43C)[C@@H]12 | Non-Toxic |  |
| C[C@H]1[C@H](C)CC[C@]2(C(=O)NCCNC(=O)/C=C/c3ccc(O)cc3)CC[C@]3(C)C(=CC[C@@H]4[C@@]5(C)CC[C@H](O)C(C)(C)[C@@H]5CC[C@]43C)[C@H]12 | Non-Toxic |  |
| C[C@H]1[C@H](C)CC[C@]2(C(=O)NCCNC(=O)c3cc(O)c(O)c(O)c3)CC[C@]3(C)C(=CC[C@@H]4[C@@]5(C)CC[C@H](O)C(C)(C)[C@@H]5CC[C@]43C)[C@H]12 | Toxic |  |
| CC1(C)CC[C@]2(C(=O)NCCNC(=O)/C=C/c3ccc(O)cc3)[C@H](O)C[C@]3(C)C(=CC[C@@H]4[C@@]5(C)CC[C@H](O)C(C)(C)[C@@H]5CC[C@]43C)[C@@H]2C1 | Non-Toxic |  |
| CC1(C)CC[C@]2(C(=O)NCCNC(=O)c3ccc(O)cc3O)CC[C@]3(C)C(=CC[C@@H]4[C@@]5(C)CC[C@H](O)C(C)(C)[C@@H]5CC[C@]43C)[C@@H]2C1 | Toxic |  |
| C=C(C)[C@@H]1CC[C@]2(C(=O)NCCNC(=O)/C=C/c3ccccc3)CC[C@]3(C)[C@H](CC[C@@H]4[C@@]5(C)CC[C@H](O)C(C)(C)[C@@H]5CC[C@]43C)[C@@H]12 | Non-Toxic |  |
| C=C(C)[C@@H]1CC[C@]2(C(=O)NCCNC(=O)c3ccc(OCc4ccccc4)cc3)CC[C@]3(C)[C@H](CC[C@@H]4[C@@]5(C)CC[C@H](O)C(C)(C)[C@@H]5CC[C@]43C)[C@@H]12 | Non-Toxic |  |
| CC1(C)CC[C@]2(C(=O)NCCNC(=O)c3cc(OCc4ccccc4)cc(OCc4ccccc4)c3)[C@H](O)C[C@]3(C)C(=CC[C@@H]4[C@@]5(C)CC[C@H](O)C(C)(C)[C@@H]5CC[C@]43C)[C@@H]2C1 | Non-Toxic |  |
| CC1(C)CC[C@]2(C(=O)NCCNC(=O)c3ccc(O)cc3O)[C@H](O)C[C@]3(C)C(=CC[C@@H]4[C@@]5(C)CC[C@H](O)C(C)(C)[C@@H]5CC[C@]43C)[C@@H]2C1 | Toxic |  |
| C[C@H]1[C@H](C)CC[C@]2(C(=O)NCCNC(=O)c3cc(O)cc(O)c3)CC[C@]3(C)C(=CC[C@@H]4[C@@]5(C)CC[C@H](O)C(C)(C)[C@@H]5CC[C@]43C)[C@H]12 | Toxic |  |
| CC1(C)CC[C@]2(C(=O)NCCNC(=O)c3cc(O)cc(O)c3)[C@H](O)C[C@]3(C)C(=CC[C@@H]4[C@@]5(C)CC[C@H](O)C(C)(C)[C@@H]5CC[C@]43C)[C@@H]2C1 | Toxic |  |
